Test results: ChEMBL document CHEMBL2163218, “Design, synthesis, and biological and structural evaluations of novel HIV-1 protease inhibitors to combat drug resistance” (J Med Chem, 2012)
pEC50, pKi: −log10 of the molar value.

Columns and labels:
[1] = tested on: Human immunodeficiency virus 1; assay: Antiviral activity against wild type HIV1 clade C isolated form HIV1 patient infected in HEK293 cells assessed as reduction in viral replication incubated for 48 hrs by luciferase reporter based assay; assay type: functional, organism-based; conditions: Human immunodeficiency virus 1, clade C, HEK293, 48 h
[2] = tested on: Human immunodeficiency virus 1; assay: Antiviral activity against wild type HIV1 clade A isolated form HIV1 patient infected in HEK293 cells assessed as reduction in viral replication incubated for 48 hrs by luciferase reporter based assay; assay type: functional, organism-based; conditions: Human immunodeficiency virus 1, clade A, HEK293, 48 h
[3] = tested on: Human immunodeficiency virus 1; assay: Antiviral activity against wild type HIV1 infected in HEK293 cells assessed as reduction in viral replication incubated for 48 hrs by luciferase reporter based assay; assay type: functional, organism-based; conditions: Human immunodeficiency virus 1, HEK293, 48 h
[4] = tested on: Human immunodeficiency virus 1; assay: Antiviral activity against wild type HIV1 clade B isolated form HIV1 patient infected in HEK293 cells assessed as reduction in viral replication incubated for 48 hrs by luciferase reporter based assay; assay type: functional, organism-based; conditions: Human immunodeficiency virus 1, clade B, HEK293, 48 h
[5] = tested on: Human immunodeficiency virus 1; assay: Antiviral activity against multidrug resistant HIV1 MDR1 containing protease M46I, I54V, V82A and L90M mutant infected in HEK293 cells assessed as reduction in viral replication incubated for 48 hrs by luciferase reporter based assay; assay type: functional, organism-based; conditions: Human immunodeficiency virus 1, MDR1, HEK293, 48 h
[6] = tested on: Human immunodeficiency virus 1; assay: Antiviral activity against multidrug resistant HIV1 MDRC4 infected in HEK293 cells assessed as reduction in viral replication incubated for 48 hrs by luciferase reporter based assay; assay type: functional, organism-based; conditions: Human immunodeficiency virus 1, MDRC4, HEK293, 48 h
Protease = Protease (Human immunodeficiency virus 1, UniProt Q9YQ12); assay: Inhibition of wild type HIV1 protease by FRET assay
Method in brief: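 Recombinant HIV-1 protease Q7K, desalted into 20 mM sodium acetate pH 5, apparent concentration ~50 nM (UV 280 nm). Inhibitors in DMSO, 12 concentrations, added with protease to buffer pH 4.7 (0.1 M NaOAc, 1 M NaCl, 1 mM EDTA, 1 mM DTT, 2% DMSO, 1 mg/mL BSA). Cleavage started by injecting EDANS/DABCYL peptide substrate. Ki from initial velocities fitted to the Morrison equation.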

[7] = biological target: Human immunodeficiency virus type 1 protease (Human immunodeficiency virus 1, UniProt Q72874, A71V/I50V); assay: Inhibition of HIV1 protease I50V, A71V mutant by FRET assay
[8] = biological target: Human immunodeficiency virus type 1 protease (Human immunodeficiency virus 1, UniProt Q72874, G48V/I54V/L10I/L63P/V82A); assay: Inhibition of HIV1 protease L10I, G48V, I54V, L63P and V82A mutant by FRET assay
[9] = biological target: Human immunodeficiency virus type 1 protease (Human immunodeficiency virus 1, UniProt Q72874, A71V/G73S/I84V/L10I/L63P/L90M); assay: Inhibition of HIV1 protease L10I, L63P, A71V, G73S, I84V, L90M mutant by FRET assay

Chain of Protease (Q9YQ12 whole entry): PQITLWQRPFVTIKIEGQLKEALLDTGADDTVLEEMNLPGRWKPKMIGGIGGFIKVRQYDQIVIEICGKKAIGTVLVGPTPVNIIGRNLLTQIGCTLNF

Structure (SMILES)	pEC50 [1]	pEC50 [2]	pEC50 [3]	pEC50 [4]	pEC50 [5]	pEC50 [6]	pKi (Protease)	also measured
CC(C)CN(C[C@@H](O)[C@H](Cc1ccccc1)NC(=O)O[C@H]1CCOC1)S(=O)(=O)c1ccc(N)cc1	8.43	8.59	8.52	8.74	7.81	7.76		
CC(C)CN(C[C@@H](O)[C@H](Cc1ccccc1)NC(=O)O[C@H]1CO[C@H]2OCC[C@H]21)S(=O)(=O)c1ccc(N)cc1	9.74	9.52	9.60	9.82	9.64			
CCCCCN(C[C@@H](O)[C@H](Cc1ccccc1)NC(=O)OCCN1CCNC1=O)S(=O)(=O)c1ccc(OC)cc1							9.40	
CCCCCN(C[C@@H](O)[C@H](Cc1ccccc1)NC(=O)OCCN1CCOC1=O)S(=O)(=O)c1ccc(OC)cc1	6.80	6.90	7.11	7.28	6.52	6.58	11.10	
CCCCCN(C[C@@H](O)[C@H](Cc1ccccc1)NC(=O)O[C@@H]1CCOC1=O)S(=O)(=O)c1ccc(OC)cc1							7.18	
CCCCCN(C[C@@H](O)[C@H](Cc1ccccc1)NC(=O)OC[C@@H]1CCC(=O)N1)S(=O)(=O)c1ccc(OC)cc1							9.20	
CCCCCN(C[C@@H](O)[C@H](Cc1ccccc1)NC(=O)O[C@H](C)CC(=O)OC)S(=O)(=O)c1ccc2ncsc2c1							7.94	pKi [7]: 6.92; pKi [8]: 6.74; pKi [9]: 7.34
CCCCCN(C[C@@H](O)[C@H](Cc1ccccc1)NC(=O)OCCNC(=O)C(F)(F)F)S(=O)(=O)c1ccc2ncsc2c1							7.71	
CCCCCN(C[C@@H](O)[C@H](Cc1ccccc1)NC(=O)OCCNC(=O)C(Cl)Cl)S(=O)(=O)c1ccc2ncsc2c1	7.17	7.10	7.42	7.52	6.60	6.55		
CCCCCN(C[C@@H](O)[C@H](Cc1ccccc1)NC(=O)O[C@H](C)CCC(C)=O)S(=O)(=O)c1ccc2ncsc2c1							8.47	
CCCCCN(C[C@@H](O)[C@H](Cc1ccccc1)NC(=O)OCCNC(=O)OC(C)(C)C)S(=O)(=O)c1ccc2ncsc2c1							8.89	
CCCCCN(C[C@@H](O)[C@H](Cc1ccccc1)NC(=O)OC[C@@H](C)C(=O)OC)S(=O)(=O)c1ccc2ncsc2c1							8.48	
CCCCCN(C[C@@H](O)[C@H](Cc1ccccc1)NC(=O)OCCN1CCNC1=O)S(=O)(=O)c1ccc2ncsc2c1	6.89	7.00	7.08	7.27	6.63	6.56	9.66	
CCCCCN(C[C@@H](O)[C@H](Cc1ccccc1)NC(=O)OCCN1CCOC1=O)S(=O)(=O)c1ccc2ncsc2c1	6.92	7.02	7.14	7.39	6.59	6.38	10.77	
CCCCCN(C[C@@H](O)[C@H](Cc1ccccc1)NC(=O)O[C@@H]1CCOC1=O)S(=O)(=O)c1ccc2ncsc2c1							7.38	
CCCCCN(C[C@@H](O)[C@H](Cc1ccccc1)NC(=O)OC[C@@H]1CCC(=O)N1)S(=O)(=O)c1ccc2ncsc2c1	7.02	7.08	7.23	7.35	6.89	6.76		
CC[C@H](C)CN(C[C@@H](O)[C@H](Cc1ccccc1)NC(=O)OCCNC(=O)C(F)(F)F)S(=O)(=O)c1ccc2ncsc2c1							8.04	
CC[C@H](C)CN(C[C@@H](O)[C@H](Cc1ccccc1)NC(=O)OCCNC(=O)C(Cl)Cl)S(=O)(=O)c1ccc2ncsc2c1	7.06	7.19	7.37	7.54	6.84	6.72		
CC[C@H](C)CN(C[C@@H](O)[C@H](Cc1ccccc1)NC(=O)OCCNC(=O)OC(C)(C)C)S(=O)(=O)c1ccc2ncsc2c1	6.48	6.64	6.70	6.74	6.12	6.04		

Structure (SMILES)	pEC50 [1]	pEC50 [2]	pEC50 [3]	pEC50 [4]	pEC50 [5]	pEC50 [6]	pKi (Protease)	also measured
CC[C@H](C)CN(C[C@@H](O)[C@H](Cc1ccccc1)NC(=O)OC[C@@H](C)C(=O)OC)S(=O)(=O)c1ccc2ncsc2c1							8.86	
CC[C@H](C)CN(C[C@@H](O)[C@H](Cc1ccccc1)NC(=O)OCCN1CCNC1=O)S(=O)(=O)c1ccc2ncsc2c1	7.31	7.50	7.46	7.67	7.30	7.06		
CC[C@H](C)CN(C[C@@H](O)[C@H](Cc1ccccc1)NC(=O)OCCN1CCOC1=O)S(=O)(=O)c1ccc2ncsc2c1	7.44	7.67	7.48	7.92	7.49	7.13	11.30	
CC[C@H](C)CN(C[C@@H](O)[C@H](Cc1ccccc1)NC(=O)OC[C@@H]1CCC(=O)N1)S(=O)(=O)c1ccc2ncsc2c1	7.88	7.60	7.81	7.79	7.68	7.45		
CCCCCN(C[C@@H](O)[C@H](Cc1ccccc1)NC(=O)O[C@H](C)CC(=O)OC)S(=O)(=O)c1ccc(OC)cc1							7.76	
CCCCCN(C[C@@H](O)[C@H](Cc1ccccc1)NC(=O)OCCNC(=O)C(F)(F)F)S(=O)(=O)c1ccc(OC)cc1							7.50	
CCCCCN(C[C@@H](O)[C@H](Cc1ccccc1)NC(=O)O[C@H](C)CCC(C)=O)S(=O)(=O)c1ccc(OC)cc1							8.16	
CCCCCN(C[C@@H](O)[C@H](Cc1ccccc1)NC(=O)OCCNC(=O)OC(C)(C)C)S(=O)(=O)c1ccc(OC)cc1							8.53	
CC[C@H](C)CN(C[C@@H](O)[C@H](Cc1ccccc1)NC(=O)OC(C)(C)C)S(=O)(=O)c1ccc2ncsc2c1							9.61	
CC[C@H](C)CN(C[C@@H](O)[C@H](Cc1ccccc1)NC(=O)OCCNC(=O)C(F)(F)F)S(=O)(=O)c1ccc(OC)cc1							7.92	
CC[C@H](C)CN(C[C@@H](O)[C@H](Cc1ccccc1)NC(=O)OCCNC(=O)C(Cl)Cl)S(=O)(=O)c1ccc(OC)cc1	7.07	7.29	7.41	7.51	6.91	6.80		
CC[C@H](C)CN(C[C@@H](O)[C@H](Cc1ccccc1)NC(=O)O[C@H](C)CCC(C)=O)S(=O)(=O)c1ccc(OC)cc1							9.37	
CC[C@H](C)CN(C[C@@H](O)[C@H](Cc1ccccc1)NC(=O)OCCNC(=O)OC(C)(C)C)S(=O)(=O)c1ccc(OC)cc1							8.70	
CC[C@H](C)CN(C[C@@H](O)[C@H](Cc1ccccc1)NC(=O)OC[C@@H](C)C(=O)OC)S(=O)(=O)c1ccc(OC)cc1	7.44	7.60	7.51	7.69	7.38	7.25		
CC[C@H](C)CN(C[C@@H](O)[C@H](Cc1ccccc1)NC(=O)OCCN1CCNC1=O)S(=O)(=O)c1ccc(OC)cc1	6.87	7.02	7.07	7.24	6.95	6.88		
CC[C@H](C)CN(C[C@@H](O)[C@H](Cc1ccccc1)NC(=O)OCCN1CCOC1=O)S(=O)(=O)c1ccc(OC)cc1	7.24	7.36	7.39	7.56	7.25	7.13		
CC[C@H](C)CN(C[C@@H](O)[C@H](Cc1ccccc1)NC(=O)O[C@@H]1CCOC1=O)S(=O)(=O)c1ccc(OC)cc1							7.45	
CC[C@H](C)CN(C[C@@H](O)[C@H](Cc1ccccc1)NC(=O)OC[C@@H]1CCC(=O)N1)S(=O)(=O)c1ccc(OC)cc1	7.36	7.19	7.36	7.41	7.43	7.14		
